# LMP1 NFkB inh: inhibitors of Epstein-Barr LMP1-induced NF-kappaB reporter; LMP1-induced NF-kappaB luciferase reporter cells, luminescence; inhibition, % at 12.5 µM; hit rate 0.69% among 350,000; AID 504558; in the data active = inhibition above about 41%;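 note: 0% = neutral control wells and 100% = reference inhibitor control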
# EWS-Fli block: blocks EWS/Fli oncoprotein-driven transcription | A673 NR0B1-luciferase reporter, viability-normalised | inhibition, % at 12.6 µM | hit rate 0.67% among 350,000;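 active = mean inhibition of at least 50% after viability correction, with every replicate also passing that limit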;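 note: firefly luciferase signal divided by Alamar Blue viability fluorescence both relative to DMSO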
# FN deposition inh: fibronectin deposition inhibition; AH1F fibroblasts, Alexa488-fibronectin deposition fluorescence, overnight; inhibition, % at 12.6 µM; hit rate 0.086% among 350,000; AID 743247;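 active = mean inhibition across replicates of 30% or more, regardless of how many single replicates reach that level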;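 note: positive control wells lacked labelled fibronectin entirely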
#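 Assay system: AH1F fibroblasts assembling fluorescent fibronectin matrix; Amount: 10000 AH1F cells per well; Buffer or medium: DMEM, 2% serum; Probe or stimulus: Alexa488-fibronectin, 24 nM final in well; Doses: single compound dose, delivered by pin transfer; Incubation: 1 h adhesion, overnight exposure; Measured by: fluorescence 485/525 nm; Read-out: fibronectin deposition inhibition.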
# Shn3 3UTR inh: reduces Shn3 3'UTR luciferase signal in osteoblasts; AID 588674; inhibition, % at 12.5 µM; Clone20 osteoblast Shn3 3'UTR firefly luciferase, 24 h; hit rate 0.52% among 360,000;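 active = mean inhibition of at least 75% with every replicate also reaching 75%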;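 note: 0% = median of neutral control wells and 100% = pilot-screen positive control compound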
# aSyn UTR inh: MLPCN primary screen, SNCA 5' untranslated region; alpha-synuclein 5'UTR reporter, inhibitor activity; hit rate 0.82% among 300,000; inhibition, % (tested at 7.5 µM); in the data active = inhibition above about 60%;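 note: H4 neuroglioblastoma cells stably carrying SNCA 5'UTR luciferase fusion; 0% = DMSO wells and 100% = positive control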
# PAX8 inh HTS: lowers PAX8-driven luciferase in RMG-I cells; RMG-I TPO-luciferase reporter, SteadyGlo, 24 h; inhibition, % at 12.6 µM; hit rate 1.2% among 360,000; AID 652154;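 active = mean replicate inhibition at least 60% with every replicate also reaching 60%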;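 note: luciferase light reporting Pax8 driven TPO promoter activity; plate controls were median of neutral control wells for no effect and mitoxantrone controls for full effect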
# An asterisk follows results filed as active; / = not tested or not shown. Rows were chosen to be rich in hits. Some 2.1% of all compounds tested hit in one or more screens of this group.
SMILES,LMP1 NFkB inh,EWS-Fli block,FN deposition inh,Shn3 3UTR inh,aSyn UTR inh,PAX8 inh HTS
COc1ccc(CN(C)C[C@H]2OCCCC[C@@H](C)Oc3ccc(NS(=O)(=O)c4ccc(OC)cc4)cc3C(=O)N([C@H](C)CO)C[C@H]2C)cc1,/,/,-14,/,/,13
Cn1c(=O)c2cc(NC(=O)NCc3ccc(F)cc3)ccc2n1C/C=C/c1ccccc1,/,56*,15,1,/,25
COc1ccc(-c2cc(=O)c3c(O)c(OC)c(O)cc3o2)cc1,-13,-92,/,-34,70*,/
C[C@H]1CN([C@@H](C)CO)C(=O)c2cc(NC(=O)NC3CCCCC3)ccc2O[C@@H]1CN(C)CC1CCCCC1,/,-2,/,/,/,9
O=C(/C=C/c1cccc(Cl)c1)c1ccc([N+](=O)[O-])o1,-19,77*,59*,95*,91*,103*
O=C(NCCOc1ccccc1F)c1cc([N+](=O)[O-])ccc1N1CCOCC1,-4,49,/,12,-36,24
CN(C)C(=O)c1cccc(-c2ccc([C@H]3[C@@H](CO)N4CCCCN(CCC(F)(F)F)C[C@@H]34)cc2)c1,/,-7,/,/,/,-14
C[C@H](CO)N1C[C@H](C)[C@@H](CN(C)CC2CC2)Oc2c(NS(=O)(=O)c3cccs3)cccc2C1=O,/,4,/,/,/,11
CC12CCC(=O)C=C1CCC1C2C(O)CC2(C)C(c3csc(N)n3)CCC12 (stereo unspecified),11,3,5,86*,/,-22
COc1cc(-c2ccc(=O)[nH]n2)ccc1OC(F)F,10,-2,0,-11,87*,-16
CO[C@H]1CN(C)C(=O)c2cc(NS(=O)(=O)c3cn(C)cn3)ccc2OC[C@@H](C)N(CC2CC2)C[C@@H]1C,/,0,-7,/,/,/
CCCN(C)C[C@@H]1Oc2ncc(-c3ccccc3F)cc2C(=O)N([C@H](C)CO)C[C@@H]1C,/,-3,/,/,/,/
CCOC(=O)c1cn2nc(Oc3ccccc3)ccc2n1,-14,-12,9,-23,-149,-6
C[C@H]1CCCCO[C@H](CN(C)C(=O)Nc2ccc(C(F)(F)F)cc2)[C@@H](C)CN([C@@H](C)CO)C(=O)c2cc(NC(=O)Nc3ccccc3)ccc2O1,/,-11,-10,/,/,81*
CC(C)C#Cc1cnc2c(c1)C(=O)N([C@H](C)CO)C[C@@H](C)[C@H](CN(C)C(=O)Nc1ccccc1)O2,/,-6,-3,/,/,/
COc1cccc(S(=O)(=O)N[C@@H]2CC[C@H](CCn3cc(-c4ccccc4)nn3)O[C@@H]2CO)c1,/,53*,/,/,/,12
CN1CCN(CCCNC(=O)c2ccc3c(c2)N(Cc2ccc(F)cc2)CCS3)CC1,67*,-1,8,-21,2,-6
O=C1/C(=C/c2cccc(Br)c2)SC(=S)N1CCC(=O)N(CCO)c1ccccc1,-2,7,12,-16,-1,90*
O=C(c1cc(COc2ccc3ncccc3c2)on1)N1CCCC1,10,-29,-7,68,-41,-12
Cc1nc(N2CCN(C)CC2)c2sc(=S)n(-c3ccccc3)c2n1,3,-14,2,-11,-31,-26
COC(=O)CCC(=O)NC(=S)Nc1sc(C)c(C)c1C(N)=O,9,/,6,12,90*,51
COc1ccc(-c2nc3ccccc3n2Cc2ccc(C)cc2)cc1,4,/,/,-20,-47,/
CCN(C(=O)c1ccc(C(C)(C)C)cc1)c1nnc(Cn2nnc3ccccc32)s1,2,/,/,93*,-23,/
CCc1ccc(/C=C2/SC(=S)N(CCC(=O)NCCCN3CCOCC3)C2=O)cc1,-2,/,-9,-21,16,-8
CC1CCCN(S(=O)(=O)c2ccc(C(=O)Nc3sc4c(c3C(N)=O)CCN(C)C4)cc2)C1 (stereo unspecified),4,56*,0,11,4,19
SMILES,LMP1 NFkB inh,EWS-Fli block,FN deposition inh,Shn3 3UTR inh,aSyn UTR inh,PAX8 inh HTS
CN(C)CC#Cc1ccc([C@@H]2[C@@H](CO)N3C(=O)CN(C(=O)Cc4cccnc4)C[C@@H]23)cc1,/,6,/,/,/,-5
CCCN(C)C[C@@H]1Oc2cc(C#Cc3ccncc3)ccc2S(=O)(=O)N([C@H](C)CO)C[C@@H]1C,/,66*,-19,/,/,/
COc1ccc2c3c(n(C)c2c1)[C@H](CO)N(C(=O)c1ccncc1)CC31CN(S(C)(=O)=O)C1,/,-7,/,/,/,/
COc1ccc(NC(=O)C2(C)Cc3c(-c4cccc(NC(C)=O)c4)ccnc3O2)cn1 (stereo unspecified),/,59*,-5,-15,/,/
O=C(NN=Cc1c(O)ccc2ccccc12)c1ccncc1,62*,23,20,90*,/,95*
CC(C)(C)c1ccc(S(=O)(=O)NCc2ccc(C(=O)NCc3ccccn3)cc2)cc1,-4,-1,0,17,-16,4
CN1[C@@H]2Cn3c(ccc(-c4ccccc4)c3=O)[C@H]1[C@@H](C(=O)N1CCC(Cc3ccccc3)CC1)[C@@H]2CO,/,8,/,/,/,/
CC(=O)OCCCNc1cc(Sc2nc3ccccc3s2)c2nonc2c1[N+](=O)[O-],8,/,/,101*,-4,/
C[C@@H]1CN([C@H](C)CO)C(=O)c2cc(NS(=O)(=O)c3ccc(Cl)cc3)ccc2O[C@@H](C)CCCCO[C@@H]1CN(C)Cc1ccc(Cl)c(Cl)c1,/,15,-1,/,/,98*
Oc1ccc(/C=C/c2ccc3ccccc3n2)cc1,48*,79*,-4,68,90*,58
COC(=O)c1ccc(NN=Nc2ccc(C)cc2)cc1,-40,/,/,-41,-173,/
CCOc1ccccc1Nc1cc(C)nc2ccccc12,8,6,-14,92*,/,-15
Cc1ccc(NC(=O)c2cc3ccccc3oc2=O)cc1S(=O)(=O)N(C)C,64*,/,/,84,73*,/
CCOC(=O)C1=C(C)NC(SC)=C(C#N)C1CC(C)C (stereo unspecified),-1,54*,21,-30,13,23
O=C1c2cccc3c(N4CCOCC4)c([N+](=O)[O-])cc(c23)C(=O)N1c1cccc2ccccc12,-10,10,2,23,30,25

# Bioassay records deposited in PubChem by Broad Institute.
